pIC50: −log10 of the molar value. Blank lines part the entries; values can stand above or below the compound they belong to.
Columns and labels:
[1] = Cytotoxicity against human HeLaS3 cells after 3 days by XTT assay; assay type: functional, cell-based; details: HeLa S3, 72 h
Procedure, shortened: (§1)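 Suspension-grown cell lines, 3-day compound incubation; viability read by XTT metabolic assay; IC50 averaged from four independent experiments.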

BT-549 [2] = assay: Cytostatic activity against human BT549 cells after 5 days by SRB assay; assay type: functional; details: BT-549, 120 h
Procedure, shortened: (§2)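 Cells seeded per line density, overnight at 37 °C; day-zero plate TCA-fixed. 5-fold serial dilutions added, 5-day incubation; TCA fixation, 0.057% SRB in 1% acetic acid 30 min, dye dissolved in 10 mM Tris pH 10.5, A500. Growth relative to day-zero and untreated; GIC50 from sigmoidal dose–response fit; mean of two independent experiments.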

PC-3 [3] = assay: Cytostatic activity against human PC3 cells after 5 days by SRB assay; assay type: functional; details: PC-3, 120 h; procedure, shortened: as §2
CCRF-CEM = assay: Cytotoxicity against human CCRF-CEM cells after 3 days by XTT assay; assay type: functional, cell-based; details: 72 h; procedure, shortened: as §1
NCI-H23 = assay: Cytostatic activity against human NCI-H23 cells after 5 days by SRB assay; assay type: functional; details: NCI-H23, 120 h; procedure, shortened: as §2
A549 = assay: Cytostatic activity against human A549 cells after 5 days by SRB assay; assay type: functional; details: A549, 120 h; procedure, shortened: as §2
HCT-116 = assay: Cytostatic activity against human HCT116 cells after 5 days by SRB assay; assay type: functional; details: HCT-116, 120 h; procedure, shortened: as §2
HL-60 = assay: Cytotoxicity against human HL60 cells after 3 days by XTT assay; assay type: functional, cell-based; details: HL-60, 72 h; procedure, shortened: as §1
[4] = Cytostatic activity against human Hs578 cells after 5 days by SRB assay; assay type: functional; details: Hs578, 120 h; procedure, shortened: as §2
DU-145 = assay: Cytostatic activity against human DU145 cells after 5 days by SRB assay; assay type: functional; details: DU-145, 120 h; procedure, shortened: as §2
Adenosine kinase = Adenosine kinase (Homo sapiens, UniProt P55263); assay: Inhibition of human ADK using [3H]-adenosine by scintillation counting
MT4 = assay: Cytostatic activity against human MT4 cells after 5 days by SRB assay; assay type: functional; details: MT4, 120 h
LNCaP = assay: Cytotoxicity against human LNCAP cells after 3 days by MTT assay; assay type: functional, cell-based; details: 72 h
BT-549 [5] = assay: Cytotoxicity against human BT549 cells after 3 days by MTT assay; assay type: functional, cell-based; details: BT-549, 72 h
[6] = Cytotoxicity against mouse P388D1 cells after 3 days by MTT assay; assay type: functional, cell-based; details: P388D1, 72 h
[7] = Cytotoxicity against human U87MG cells after 3 days by MTT assay; assay type: functional, cell-based, U-87MG ATCC; details: U-87 MG, 72 h
EL4 = assay: Cytotoxicity against mouse EL4 cells after 3 days by MTT assay; assay type: functional, cell-based; details: EL4, 72 h
L1210 = assay: Cytotoxicity against mouse L1210 cells after 3 days by MTT assay; assay type: functional, cell-based; details: L1210, 72 h
MCF7 = assay: Cytotoxicity against human MCF7 cells after 3 days by MTT assay; assay type: functional, cell-based; details: MCF7, 72 h
BJ = assay: Cytotoxicity against human BJ cells after 3 days by MTT assay; assay type: cell-based; details: 72 h
HPAC = assay: Cytotoxicity against human HPAC cells after 3 days by MTT assay; assay type: functional, cell-based; details: 72 h
BV-173 = assay: Cytotoxicity against human BV173 cells after 3 days by MTT assay; assay type: functional, cell-based; details: BV-173, 72 h
[8] = Cytotoxicity against human CEM-DNR-bulk cells after 3 days by MTT assay; assay type: functional, cell-based; details: 72 h
SK-OV-3 = assay: Cytotoxicity against human SKOV3 cells after 3 days by MTT assay; assay type: functional, cell-based; details: SK-OV-3, 72 h
SK-N-AS = assay: Cytotoxicity against human SK-N-AS cells after 3 days by MTT assay; assay type: functional, cell-based; details: 72 h
[9] = Cytotoxicity against human NCI-H146 cells after 3 days by MTT assay; assay type: functional, cell-based; details: NCI-H146, 72 h
HeLa = assay: Cytotoxicity against human HeLa cells after 3 days by MTT assay; assay type: functional, cell-based; details: 72 h
SK-MEL-2 = assay: Cytotoxicity against human SK-MEL-2 cells after 3 days by MTT assay; assay type: functional, cell-based; details: SK-MEL-2, 72 h
CT26 = assay: Cytotoxicity against mouse CT26 cells after 3 days by MTT assay; assay type: functional, cell-based; details: CT26, 72 h
C6 = assay: Cytotoxicity against rat C6 cells after 3 days by MTT assay; assay type: functional, cell-based; details: C6, 72 h
PC-3 [10] = assay: Cytotoxicity against human PC3 cells after 3 days by MTT assay; assay type: functional, cell-based; details: PC-3, 72 h
[11] = Cytotoxicity against human MES-SA cells after 3 days by MTT assay; assay type: functional, cell-based; details: 72 h
K562 [12] = assay: Cytotoxicity against human paclitaxel resistant K562 cells after 3 days by MTT assay; assay type: functional, cell-based; details: K562, 72 h
K562 [13] = assay: Cytotoxicity against human K562 cells after 3 days by MTT assay; assay type: functional, cell-based; details: K562, 72 h
HT-29 = assay: Cytotoxicity against human HT-29 cells after 3 days by MTT assay; assay type: functional, cell-based; details: HT-29, 72 h
MDA-MB-231 = assay: Cytotoxicity against human MDA-MB-231 cells after 3 days by MTT assay; assay type: functional, cell-based; details: MDA-MB-231, 72 h
HCT-15 = assay: Cytostatic activity against human HCT15 cells after 5 days by SRB assay; assay type: functional; details: HCT-15, 120 h; procedure, shortened: as §2

Adenosine kinase, sequence (P55263 whole entry): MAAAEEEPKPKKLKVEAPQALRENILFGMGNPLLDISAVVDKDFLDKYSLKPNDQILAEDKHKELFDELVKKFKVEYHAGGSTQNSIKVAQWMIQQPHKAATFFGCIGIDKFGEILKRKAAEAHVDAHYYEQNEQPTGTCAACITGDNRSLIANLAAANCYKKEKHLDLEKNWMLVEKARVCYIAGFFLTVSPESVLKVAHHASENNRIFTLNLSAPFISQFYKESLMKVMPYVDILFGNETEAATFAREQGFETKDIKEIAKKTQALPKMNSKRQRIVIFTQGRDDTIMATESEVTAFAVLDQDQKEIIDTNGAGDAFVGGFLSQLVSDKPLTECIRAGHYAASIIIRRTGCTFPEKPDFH

GI50 (BT-549 [2]): 0.129 µM
GI50 (PC-3 [3]): 0.0878 µM
GI50 (NCI-H23): 0.333 µM
GI50 (A549): 0.16 µM
GI50 (HCT-116): 0.0652 µM
SMILES: Nc1ncnc2c1c(-c1ccc[nH]1)cn2[C@@H]1O[C@H](CO)[C@@H](O)[C@H]1O
pIC50 [1]: 5.98
pIC50 (CCRF-CEM): 6.80
pIC50 (HL-60): 5.69
GI50 [4]: 0.113 µM

GI50 (DU-145): 1.05 µM
pIC50 (Adenosine kinase): < 5.30
GI50 (NCI-H23): 5.35 µM
GI50 (HCT-116): 5.67 µM
SMILES: Nc1ncnc2c1c(-c1ccc3ccccc3c1)cn2[C@@H]1O[C@H](CO)[C@@H](O)[C@H]1O
pIC50 [1]: < 5.00
pIC50 (CCRF-CEM): < 5.00
pIC50 (HL-60): < 5.00
GI50 [4]: 2.16 µM

GI50 (PC-3 [3]): 0.042 µM
GI50 (NCI-H23): 0.005 µM
GI50 (HCT-116): 0.093 µM
SMILES: Nc1ncnc2c1c(-c1nccs1)cn2[C@@H]1O[C@H](CO)[C@@H](O)[C@H]1O
pIC50 [1]: 7.40
pIC50 (CCRF-CEM): 7.70
GI50 (MT4): 0.042 µM
pIC50 (HL-60): 5.79
GI50 [4]: 0.015 µM

GI50 (PC-3 [3]): 0.015 µM
pIC50 (Adenosine kinase): < 5.00
GI50 (NCI-H23): 0.035 µM
GI50 (HCT-116): 0.018 µM
SMILES: Nc1ncnc2c1c(-c1cc[nH]n1)cn2[C@@H]1O[C@H](CO)[C@@H](O)[C@H]1O
pIC50 [1]: 6.16
pIC50 (CCRF-CEM): 6.89
GI50 (MT4): 0.018 µM
pIC50 (HL-60): < 4.70
GI50 [4]: 0.008 µM

GI50 (BT-549 [2]): 0.008 µM
GI50 (PC-3 [3]): 0.029 µM
pIC50 (Adenosine kinase): < 5.30
GI50 (NCI-H23): 0.033 µM
GI50 (A549): 0.0053 µM
GI50 (HCT-116): 0.0059 µM
SMILES: Nc1ncnc2c1c(-c1cc[nH]c1)cn2[C@@H]1O[C@H](CO)[C@@H](O)[C@H]1O
pIC50 (LNCaP): 7.68
pIC50 (BT-549 [5]): 8.22
pIC50 [1]: 7.15
pIC50 [6]: 8.00
pIC50 [7]: < 5.00
pIC50 (EL4): 5.03
pIC50 (L1210): 7.08
pIC50 (MCF7): 5.20
pIC50 (BJ): 5.22
pIC50 (CCRF-CEM): 6.96
pIC50 (HPAC): 7.17
pIC50 (BV-173): 8.40
pIC50 [8]: 8.10
pIC50 (SK-OV-3): < 5.00
pIC50 (SK-N-AS): < 5.00
pIC50 [9]: < 5.00
GI50 (MT4): 0.024 µM
pIC50 (HeLa): 7.40
pIC50 (SK-MEL-2): 5.06
pIC50 (CT26): 7.77
pIC50 (C6): 5.43
pIC50 (PC-3 [10]): < 5.00
pIC50 (HL-60): 6.08
pIC50 [11]: 7.09
pIC50 (K562 [12]): 8.05
pIC50 (K562 [13]): 7.48
pIC50 (HT-29): 5.39
GI50 [4]: 0.0044 µM
pIC50 (MDA-MB-231): 7.57

SMILES: C#Cc1cn([C@@H]2O[C@H](CO)[C@@H](O)[C@H]2O)c2ncnc(N)c12
pIC50 [1]: 7.70
GI50 (PC-3 [3]): 0.011 µM
pIC50 (CCRF-CEM): 8.00
pIC50 (Adenosine kinase): 6.70
GI50 (NCI-H23): 0.001 µM
GI50 (MT4): 0.001 µM
GI50 (HCT-116): 0.002 µM
pIC50 (HL-60): 7.05
GI50 [4]: 0.001 µM

SMILES: Nc1ncnc2c1ccn2[C@@H]1O[C@H](CO)[C@@H](O)[C@H]1O [TUBERCIDIN]
GI50 (DU-145): 0.018 µM
GI50 (PC-3 [3]): 0.048 µM
GI50 (HCT-15): 0.011 µM
GI50 (NCI-H23): 0.011 µM
GI50 (MT4): 0.021 µM
GI50 (A549): 0.001 µM
GI50 (HCT-116): 0.001 µM
GI50 [4]: 0.098 µM

GI50 (BT-549 [2]): > 10 µM
GI50 (PC-3 [3]): 6.29 µM
pIC50 (Adenosine kinase): < 5.00
GI50 (NCI-H23): 5.4 µM
GI50 (A549): 7.02 µM
GI50 (HCT-116): 3.74 µM
SMILES: Nc1ncnc2c1c(-c1cc3ccccc3o1)cn2[C@@H]1O[C@H](CO)[C@@H](O)[C@H]1O
pIC50 [1]: < 5.00
pIC50 (CCRF-CEM): 5.40
GI50 (MT4): 4.8 µM
pIC50 (HL-60): < 5.00
GI50 [4]: 6.73 µM

GI50 (PC-3 [3]): 0.005 µM
GI50 (NCI-H23): 0.004 µM
GI50 (HCT-116): 0.004 µM
SMILES: Nc1ncnc2c1c(-c1c[nH]nn1)cn2[C@@H]1O[C@H](CO)[C@@H](O)[C@H]1O
pIC50 [1]: 7.05
pIC50 (CCRF-CEM): 7.22
GI50 (MT4): 0.018 µM
pIC50 (HL-60): 6.51
GI50 [4]: 0.003 µM

GI50 (PC-3 [3]): 0.001 µM
pIC50 (Adenosine kinase): < 5.30
GI50 (NCI-H23): 0.006 µM
GI50 (HCT-116): 0.002 µM
SMILES: Nc1ncnc2c1c(-c1ncc[nH]1)cn2[C@@H]1O[C@H](CO)[C@@H](O)[C@H]1O
pIC50 [1]: 6.36
pIC50 (CCRF-CEM): 7.15
GI50 (MT4): 0.049 µM
pIC50 (HL-60): 7.00
GI50 [4]: 0.001 µM

GI50 (DU-145): 0.125 µM
GI50 (BT-549 [2]): 0.065 µM
GI50 (PC-3 [3]): 0.063 µM
GI50 (HCT-15): 0.18 µM
GI50 (NCI-H23): 0.04 µM
GI50 (A549): 0.086 µM
GI50 (HCT-116): 0.106 µM
SMILES: Nc1nc(Cl)nc2c1ncn2[C@@H]1O[C@H](CO)[C@@H](O)[C@@H]1F [CLOFARABINE]
GI50 (MT4): 0.051 µM
GI50 [4]: 1.24 µM

Reference: ChEMBL document CHEMBL1811802, “Synthesis and significant cytostatic activity of 7-hetaryl-7-deazaadenosines” (J Med Chem, 2011)
